Data as given in article PMC3777810 (Journal of medicinal chemistry, 2013).
Entries after “also recorded” stand apart in the source; their conditions may differ. Where a name gives a salt, the structure may show the parent alone.

Legend:
[1] = system: MA-10 mouse tumor Leydig cells; assay: Cellular toxicity by MTT assay; format: cell-based; settings: 100 μM, 2 h
Summary of the method: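 MA-10 mouse Leydig tumor cells were grown in DMEM/F-12 Ham with 5% fetal bovine serum and 2.5% heat-inactivated horse serum. They were exposed to test compound for 2 h, at 100 μM or over 0.1–100 μM, and toxicity was read by MTT. Single-concentration data are mean ± S.E.M. (n=3), compared by one-way ANOVA with Newman-Keuls post-test. Dose curves were fitted by nonlinear regression.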

[2] = system: MA-10 mouse tumor Leydig cells; assay: Steroidogenesis assay: progesterone production by RIA; format: cell-based; settings: for stimulation of progesterone production: 100 μM; for stimulation of progesterone production / progesterone production: 2 h incubation, RIA; for time of first maximum steroid production: 50 μM, 0–120 min, biphasic time response; for progesterone production: all tested concentrations (0–100 μM)
Summary of the method: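 Cells were plated at 2.5 × 10^4 per well, left to adhere 18 h, washed with PBS, then given serum-free medium with 0–100 μM test compound from DMSO stocks (final DMSO <0.02%; controls matched). Incubation was 2 h, or 0–120 min at 50 μM (n=2). Medium progesterone was measured by RIA with anti-progesterone antisera and normalized to well protein (Bradford, BSA standard).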

[3] = system: C57BL/6 mice; assay: SmartCube behavioral assay; format: in vivo, mouse; settings: for SmartCube signature after chronic administration: 50 mg/kg i.p. once a day for 13 days; for SmartCube signature after a single dose: 50 mg/kg i.p., day 1, 15 min after dose
Summary of the method: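 Mice received test compound at 50 mg/kg i.p. once daily for 13 days, dosed 15 min before a session presenting multiple challenges, with at least 12 mice per group. Behavioral features were analyzed by computer algorithms and data mining. They were compared with a database of signatures from reference antipsychotics, anxiolytics and antidepressants.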

[4] = target: human GSK-3β (Homo sapiens, UniProt P49841); assay: GSK-3β inhibition, phosphorylation of primed substrate; format: biochemical
[5] = system: mouse model of mania; settings: amphetamine and chlordiazepoxide induced; cited from earlier work

Sequence of human GSK-3β (P49841 whole entry): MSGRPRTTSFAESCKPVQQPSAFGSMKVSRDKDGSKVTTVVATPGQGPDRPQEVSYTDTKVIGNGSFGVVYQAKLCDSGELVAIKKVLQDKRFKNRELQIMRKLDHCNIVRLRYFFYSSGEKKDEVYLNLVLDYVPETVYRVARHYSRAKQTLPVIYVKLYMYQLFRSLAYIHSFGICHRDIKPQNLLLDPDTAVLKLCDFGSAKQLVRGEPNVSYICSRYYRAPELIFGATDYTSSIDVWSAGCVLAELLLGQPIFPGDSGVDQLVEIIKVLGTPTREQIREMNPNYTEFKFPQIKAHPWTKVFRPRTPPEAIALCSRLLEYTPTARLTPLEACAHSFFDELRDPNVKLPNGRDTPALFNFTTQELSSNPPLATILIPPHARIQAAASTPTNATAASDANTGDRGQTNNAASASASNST

Compound	cellular toxicity (MTT) [1]	stimulation of progesterone production [2]	progesterone production [2]	further results
COCCc1cccc2c(C3=C(c4coc5ccccc45)C(=O)NC3=O)cn(C)c12 [Compound 21, 3-(Benzofuran-3-yl)-4-(7-(2-methoxyethyl)-1-methyl-1H-indol-3-yl)-1H-pyrrole-2,5-dione]	either low or no apparent toxicity	bioactive in stimulating progesterone production		
COCCn1cc(C2=C(c3coc4ccccc34)C(=O)NC2=O)c2cc(F)c(F)cc21 [Compound 12, 3-(Benzofuran-3-yl)-4-(5,6-difluoro-1-(2-methoxyethyl)-1H-indol-3-yl)-1H-pyrrole-2,5-dione]	significantly more cytotoxic; also recorded: toxic to the MA-10 cells	bioactive in stimulating progesterone production		
O=C1NC(=O)C(c2cn3c4c(cc(F)cc24)CN(C(=O)N2CCC(N4CCCCC4)CC2)CC3)=C1c1coc2ccccc12 [Compound 30, 3-(2-([1,4’-Bipiperidine]-1’-carbonyl)-9-fluoro-1,2,3,4-tetrahydro-[1,4]diazepino[6,7,1-hi]indol-7-yl)-4-(benzofuran-3-yl)-1H-pyrrole-2,5-dione trifluoroacetate]	significantly more cytotoxic			
O=C1NC(=O)C(c2cn3c4c(cc(F)cc24)CN(C(=O)N2CCOCC2)CC3)=C1c1coc2ccccc12 [Compound 31, 3-(Benzofuran-3-yl)-4-(9-fluoro-2-(morpholine-4-carbonyl)-1,2,3,4-tetrahydro-[1,4]diazepino[6,7,1-hi]indol-7-yl)-1H-pyrrole-2,5-dione]	significantly more cytotoxic			
COCCn1cc(C2=C(c3coc4ccccc34)C(=O)NC2=O)c2ccccc21 [Compound 9, 3-(Benzofuran-3-yl)-4-(1-(2-methoxyethyl)-1H-indol-3-yl)-1H-pyrrole-2,5-dione]	either low or no apparent toxicity	bioactive in stimulating progesterone production		time of first maximum steroid production [2]: ≤ 15 min; SmartCube signature after chronic administration [3]: predicting anxiolytic-like activity; SmartCube signature after a single dose [3]: Neither compound demonstrated any classified behavioral activity
O=C1NC(=O)C(c2cn3c4c(cc(Br)cc24)CNCC3)=C1c1coc2ccccc12 [Compound 26, 3-(Benzofuran-3-yl)-4-(9-bromo-1,2,3,4-tetrahydro-[1,4]diazepino[6,7,1-hi]indol-7-yl)-1H-pyrrole-2,5-dione trifluoroacetate]	toxic to the MA-10 cells	bioactive in stimulating progesterone production		
Cn1cc(C2=C(c3cnc4ccccn34)C(=O)NC2=O)c2cc3c(cc21)OCO3 [Compound 19, 3-(Imidazo[1,2-a]pyridin-3-yl)-4-(5-methyl-5H-[1,3]dioxolo[4,5-f]indol-7-yl)-1H-pyrrole-2,5-dione trifluoroacetate]				IC50 [4]: 5 nM
Cn1cc(C2=C(c3coc4ccccc34)C(=O)NC2=O)c2cc(Br)ccc21 [Compound 1, 3-(benzofuran-3-yl)-4-(5-bromo-1-methyl-1H-indol-3-yl)-1H-pyrrole-2,5-dione]	either low or no apparent toxicity	bioactive in stimulating progesterone production		time of first maximum steroid production [2]: ≤ 15 min; effect on hyperactivity [5]: attenuates hyperactivity; SmartCube signature after chronic administration [3]: predicting anxiolytic-like activity; SmartCube signature after a single dose [3]: Neither compound demonstrated any classified behavioral activity
COCCc1cccc2c(C3=C(c4coc5ccccc45)C(=O)NC3=O)cn(CCOC)c12 [Compound 23, 3-(Benzofuran-3-yl)-4-(1,7-bis(2-methoxyethyl)-1H-indol-3-yl)-1H-pyrrole-2,5-dione]	low, but observable signs of cytotoxicity		< 30 ng progesterone/mg protein	
COCCn1cc(C2=C(c3coc4ccccc34)C(=O)NC2=O)c2cc(Br)cnc21 [Compound 14, 3-(Benzofuran-3-yl)-4-(5-bromo-1-(2-methoxyethyl)-1H-pyrrolo[2,3-b]pyridin-3-yl)-1Hpyrrole-2,5-dione]	either low or no apparent toxicity	bioactive in stimulating progesterone production		
O=C1NC(=O)C(c2cn3c4c(cc(F)cc24)CNCC3)=C1c1coc2ccccc12 [Compound 25, 3-(Benzofuran-3-yl)-4-(9-fluoro-1,2,3,4-tetrahydro-[1,4]diazepino[6,7,1-hi]indol-7-yl)-1H-pyrrole-2,5-dione trifluoroacetate]			< 30 ng progesterone/mg protein	
Cn1cc(C2=C(c3coc4ccccc34)C(=O)NC2=O)c2cc(Br)cnc21 [Compound 13, 3-(Benzofuran-3-yl)-4-(5-bromo-1-methyl-1H-pyrrolo[2,3-b]pyridin-3-yl)-1H-pyrrole-2,5-dione]	either low or no apparent toxicity	bioactive in stimulating progesterone production		IC50 [4]: 5 nM
Cn1cc(C2=C(c3cnc4ccccn34)C(=O)NC2=O)c2cc(Br)ccc21 [Compound 20, 3-(5-Bromo-1-methyl-1H-indol-3-yl)-4-(imidazo[1,2-a]pyridin-3-yl)-1H-pyrrole-2,5-dione trifluoroacetate]			< 30 ng progesterone/mg protein	
COc1cc2c(C3=C(c4coc5ccccc45)C(=O)NC3=O)cn(C)c2cn1 [Compound 17, 3-(Benzofuran-3-yl)-4-(5-methoxy-1-methyl-1H-pyrrolo[2,3-c]pyridin-3-yl)-1H-pyrrole-2,5-dione]			< 30 ng progesterone/mg protein	
COCCn1cc(C2=C(c3coc4ccccc34)C(=O)NC2=O)c2cccnc21 [Compound 16, 3-(Benzofuran-3-yl)-4-(1-(2-methoxyethyl)-1H-pyrrolo[2,3-b]pyridin-3-yl)-1H-pyrrole-2,5-dione]	low, but observable signs of cytotoxicity		< 30 ng progesterone/mg protein	
